# Results taken from PMC3891043 (Canadian journal of chemistry, 2011).
# Marks after values point to notes of the source that are not given here.
# Legend:
# [1] = Photolysis quantum yields; format: physicochemical; conditions: for Φdis, disappearance quantum yield (pHP diethyl phosphates) / Φdis, disappearance quantum yield (pHP acetates): λ = 300 nm; for Photochemical reactivity: photolysis in unbuffered H2O; for Φdis, disappearance quantum yield (pHP acetates): 20% aq CH3CN or DMSO
# Method in brief: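 Caged compound (1–9 mmol/L) plus internal standard (caffeine or 4-acetamidophenol) in water, buffer or solvent, in a quartz tube. Irradiated in a Rayonet carousel (two 15 W, 3000 Å Hg lamps), with ferrioxalate actinometry. Aliquots taken every 30 s up to 5 min, diluted and run on C18 LC-MS (water/methanol gradient with ammonium formate/formic acid), three injections each. Quantitation used calibration curves; Φ = concentration change / photons absorbed. 1H NMR in D2O confirmed products.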
# [2] = cited from earlier work
# [3] = Laser flash photolysis / femtosecond pump-probe spectroscopy; format: physicochemical
# Method in brief: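 Pump: 266 nm pulses (frequency-doubled 532 nm NOPA output from a 775 nm Ti/Sa laser), 1 μJ, <150 fs. Probe: supercontinuum from a CaF2 plate, 270–690 nm. Sample flowed through a 0.4 mm cell with a 0.2 mm spot. Probe and reference were read on photodiode arrays; cross-correlation <100 fs. Data to 50 ps were chirp-corrected, and 3–6 scans of 400 shots/point were averaged.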
# [4] = 300 nm, pH 7.3, HEPES (0.01 mol/L) and LiClO4 (0.1 mol/L)
# [5] = 300 nm, pH 8.2, HEPES (0.01 mol/L) and LiClO4 (0.1 mol/L)
# [6] = unbuffered 18 MΩ Ultrapure H2O, conversion <2%
# [7] = unbuffered H2O, singlet λmax ~ 315 nm
# [8] = 300 nm, pH 5.0, ammonium acetate (0.01 mol/L), buffered CH3CN–H2O
# [9] = unbuffered H2O with acetonitrile (5%) added to dissolve the ester
compound,measurement,setting,value
"Cc1cc(C(=O)COC(=O)CCCN)cc(C)c1O.O=C(O)C(F)(F)F [Compound 8, 4-(2-(4-Hydroxy-3,5-dimethylphenyl)-2-oxoethoxy)-4-oxobutan-1-aminium-2,2,2-trifluoroacetate]","Φapp, quantum yield for the appearance of GABA",[1]; [4],0.17
same,"Φapp, quantum yield for the appearance of rearranged acid",[1]; [4],0.15
same,"Φdis, quantum yield for the disappearance of pHP GABA",[1]; [4],0.17
same,"Φapp, quantum yield for the appearance of GABA",[1]; [5],0.11
same,"Φapp, quantum yield for the appearance of rearranged acid",[1]; [5],0.09
same,"Φdis, quantum yield for the disappearance of pHP GABA",[1]; [5],0.11
same,"Φapp, quantum yield for the appearance of GABA",[1]; [6],0.14
same,"Φapp, quantum yield for the appearance of rearranged acid",[1]; [6],0.13
same,"Φdis, quantum yield for the disappearance of pHP GABA",[1]; [6],0.15
"Cc1cc(C(=O)COC(=O)CCCN)ccc1O.O=C(O)C(F)(F)F [Compound 6, 4-(2-(4-Hydroxy-3-methylphenyl)-2-oxoethoxy)-4-oxobutan-1-aminium-2,2,2-trifluoroacetate]","Φapp, quantum yield for the appearance of GABA",[1]; [4],0.16
same,"Φapp, quantum yield for the appearance of rearranged acid",[1]; [4],0.13
same,"Φdis, quantum yield for the disappearance of pHP GABA",[1]; [4],0.15
same,"Φapp, quantum yield for the appearance of GABA",[1]; [5],0.08
same,"Φapp, quantum yield for the appearance of rearranged acid",[1]; [5],0.06
same,"Φdis, quantum yield for the disappearance of pHP GABA",[1]; [5],0.08
same,"Φapp, quantum yield for the appearance of GABA",[1]; [6],0.14
same,"Φapp, quantum yield for the appearance of rearranged acid",[1]; [6],0.13
same,"Φdis, quantum yield for the disappearance of pHP GABA",[1]; [6],0.15
"CCOP(=O)(OCC)OCC(=O)c1ccc(O)c(OC)c1 [Compound 28, Diethyl (2-(4-hydroxy-3-methoxyphenyl)-2-oxoethyl) phosphate]","Φdis, disappearance quantum yield (pHP diethyl phosphates)",[1]; 50% aq CH3CN,0.39
"CC(=O)c1ccc(O)cc1 [Compound 1d, p-hydroxyacetophenone, reference compound]",Reduction of pKa of the excited triplet state relative to ground-state pKa,[2],about 4.3 pKa units
"NCCCC(=O)OCC(=O)c1ccc(O)c([N+](=O)[O-])c1.O=C(O)C(F)(F)F [Compound 12, 4-(2-(4-Hydroxy-3-nitrophenyl)-2-oxoethoxy)-4-oxobutan-1-aminium-2,2,2-trifluoroacetate]",Photochemical reactivity,[1],"Note: NA, not available. All runs were low conversions to products (<2%). Standard deviations are <±0.02. 3-NO2 (12), 3-OH (4), and 2-OH (5) did not react under these conditions and are omitted. Unbuffered 18 MΩ Ultrapure H2O was used."
"CC(=O)OCC(=O)c1ccc(O)cc1C#N [Compound 25, 2-(2-Cyano-4-hydroxyphenyl)-2-oxoethyl acetate]","Φdis, disappearance quantum yield (pHP acetates)",[1],0.17
"CCOP(=O)(OCC)OCC(=O)c1ccc(O)c(C(C)=O)c1 [Compound 32, 2-(3-Acetyl-4-hydroxyphenyl)-2-oxoethyl diethyl phosphate]","Φdis, disappearance quantum yield (pHP diethyl phosphates)",[1]; 50% aq CH3CN,0.03
"NCCCC(=O)OCC(=O)c1ccc(O)c(O)c1.O=C(O)C(F)(F)F [Compound 4, 4-(2-(3,4-Dihydroxyphenyl)-2-oxoethoxy)-4-oxobutan-1-aminium-2,2,2-trifluoroacetate]",Photochemical reactivity,[1],"Note: NA, not available. All runs were low conversions to products (<2%). Standard deviations are <±0.02. 3-NO2 (12), 3-OH (4), and 2-OH (5) did not react under these conditions and are omitted. Unbuffered 18 MΩ Ultrapure H2O was used."
"NCCCC(=O)OCC(=O)c1ccc(O)cc1.O=C(O)C(F)(F)F [Compound 1, 4-(2-(4-Hydroxyphenyl)-2-oxoethoxy)-4-oxobutan-1-aminium-2,2,2-trifluoroacetate]","k2, rate constant for triplet decay",[3]; unbuffered H2O,3.0 ^c 109 s^−1
same,"k1, rate constant for triplet rise",[3]; [7],4.4 1011 s^−1
same,"Φapp, quantum yield for the appearance of GABA",[1]; [8],0.20
same,"Φapp, quantum yield for the appearance of rearranged acid",[1]; [8],0.18
same,"Φdis, quantum yield for the disappearance of pHP GABA",[1]; [8],0.21
same,"Φapp, quantum yield for the appearance of GABA",[1]; [4],0.20
same,"Φapp, quantum yield for the appearance of rearranged acid",[1]; [4],0.20
same,"Φdis, quantum yield for the disappearance of pHP GABA",[1]; [4],0.21
same,"Φapp, quantum yield for the appearance of GABA",[1]; [5],0.09
same,"Φapp, quantum yield for the appearance of rearranged acid",[1]; [5],0.06
same,"Φdis, quantum yield for the disappearance of pHP GABA",[1]; [5],0.09
same,"Φapp, quantum yield for the appearance of GABA",[1]; [6],0.19
same,"Φapp, quantum yield for the appearance of rearranged acid",[1]; [6],0.16
same,"Φdis, quantum yield for the disappearance of pHP GABA",[1]; [6],0.20
"NCCCC(=O)OCC(=O)c1ccc(O)c(C(=O)O)c1.O=C(O)C(F)(F)F [Compound 9, 4-(2-(3-Carboxy-4-hydroxyphenyl)-2-oxoethoxy)-4-oxobutan-1-aminium-2,2,2-trifluoroacetate]","k2, rate constant for triplet decay",[3]; unbuffered H2O,1.0 109 s^−1
same,"k1, rate constant for triplet rise",[3]; [7],2.1 1011 s^−1
"COc1cc(C(=O)COC(=O)CCCN)cc(OC)c1O.O=C(O)C(F)(F)F [Compound 3, 4-(2-(4-Hydroxy-3,5-dimethoxyphenyl)-2-oxoethoxy)-4-oxobutan-1-amonium-2,2,2-trifluoroacetate]","k1, rate constant for triplet rise",[3]; [9],2.7 1011 s^−1
same,"k2, rate constant for triplet decay",[3]; [9],2.8 ^d 109 s^−1
same,"Φapp, quantum yield for the appearance of GABA",[1]; [6],0.03
same,"Φdis, quantum yield for the disappearance of pHP GABA",[1]; [6],0.03
"CC(=O)OCC(=O)c1ccc(O)c(C#N)c1 [Compound 26, 2-(3-Cyano-4-hydroxyphenyl)-2-oxoethyl acetate]","Φdis, disappearance quantum yield (pHP acetates)",[1],0.08
"CCOP(=O)(OCC)OCC(=O)c1cc(OC)c(O)c(OC)c1 [Compound 29, Diethyl (2-(4-hydroxy-3,5-dimethoxyphenyl)-2-oxoethyl) phosphate]","Φdis, disappearance quantum yield (pHP diethyl phosphates)",[1]; 50% aq CH3CN,0.44 ^d
same,"Φdis, disappearance quantum yield","[1]; λ = 350 nm, 50% aq CH3CN",d Φdis = 0.13 at λ = 350 nm.
"COC(=O)c1cc(C(=O)COC(=O)CCCN)ccc1O.O=C(O)C(F)(F)F [Compound 10, 4-(2-(4-Hydroxy-3-(methoxycarbonyl)phenyl)-2-oxoethoxy)-4-oxobutan-1-aminium-2,2,2-trifluoroacetate]","k2, rate constant for triplet decay",[3]; unbuffered H2O,1.3 109 s^−1
same,"k1, rate constant for triplet rise",[3]; [7],3.2 1011 s^−1
"NCCCC(=O)OCC(=O)c1ccc(O)cc1O.O=C(O)C(F)(F)F [Compound 5, 4-(2-(2,4-Dihydroxyphenyl)-2-oxoethoxy)-4-oxobutan-1-aminium-2,2,2-trifluoroacetate]",Photochemical reactivity,[1],"Note: NA, not available. All runs were low conversions to products (<2%). Standard deviations are <±0.02. 3-NO2 (12), 3-OH (4), and 2-OH (5) did not react under these conditions and are omitted. Unbuffered 18 MΩ Ultrapure H2O was used."
"NCCCC(=O)OCC(=O)c1ccc(O)c(C(N)=O)c1.O=C(O)C(F)(F)F [Compound 11, 4-(2-(3-Carbamoyl-4-hydroxyphenyl)-2-oxoethoxy)-4-oxobutan-1-aminium-2,2,2-trifluoroacetate]","k2, rate constant for triplet decay",[3]; unbuffered H2O,2.2 109 s^−1
"COc1cc(C(=O)COC(=O)CCCN)ccc1O.O=C(O)C(F)(F)F [Compound 2, 4-(2-(4-Hydroxy-3-methoxyphenyl)-2-oxoethoxy)-4-oxobutan-1-amonium-2,2,2-trifluoroacetate]","k2, rate constant for triplet decay",[3]; unbuffered H2O,1.3 109 s^−1
same,"k1, rate constant for triplet rise",[3]; [7],2.2 1011 s^−1
same,"Φapp, quantum yield for the appearance of GABA",[1]; [6],0.06
